High-throughput results as filed in PubChem BioAssay.
V1R ag counter: V1a receptor agonism, counter-screen for OXTR agonists. P37288. CHO-V1R cells, Fluo-8 calcium fluorescence, agonist mode; 0% DMSO, 100% 3 nM vasopressin. activation, % at 3 µM. 320,000 compounds, 0.25% hits. AID 2797;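 active = activation above the mean activation of all tested compounds plus 3 SD, per screening run, cut at about 20% in these data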;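 note: signal is peak over basal fluorescence ratio across a 100 second FLIPR read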
Target sequence (P37288 whole entry, looked up): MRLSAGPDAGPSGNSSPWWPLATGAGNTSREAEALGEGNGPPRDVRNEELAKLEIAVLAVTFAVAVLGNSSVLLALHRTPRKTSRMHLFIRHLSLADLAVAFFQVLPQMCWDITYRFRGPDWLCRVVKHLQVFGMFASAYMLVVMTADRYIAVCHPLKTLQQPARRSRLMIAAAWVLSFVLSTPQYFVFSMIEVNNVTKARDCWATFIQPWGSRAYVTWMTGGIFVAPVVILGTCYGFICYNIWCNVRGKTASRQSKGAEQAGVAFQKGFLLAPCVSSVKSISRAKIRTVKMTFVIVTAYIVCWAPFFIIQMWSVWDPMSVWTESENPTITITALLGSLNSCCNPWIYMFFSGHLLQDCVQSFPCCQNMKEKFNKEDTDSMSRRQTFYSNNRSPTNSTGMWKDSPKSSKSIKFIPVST
TRPN1 ag: zebrafish TRPN1 (NompC) channel agonism; 220,000 compounds, 0.18% hits; HEK293 zebrafish TRPN1-YFP, Fluo-8 calcium fluorescence; 100% = response to 87 µM carbachol; activation, % at 3 µM; AID 1424;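 active = activation above its plate's cutoff, the mean activation of test wells on that plate plus 3 SD, cut at about 19% in these data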;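 note: 0% = DMSO alone and 100% = 87 µM carbachol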
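Assay system: Zebrafish TRPN1-YFP in HEK293 cells | Incubation: Dye loading 1 h at 37 °C, then 30 min room temperature | Measured by: Kinetic Fluo-8 fluorescence, ex 470-495, em 515-575 nm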
TRPML3 agonist: agonists of human TRPML3 channel; Q8TDD5; HEK293 TRPML3-YFP, Fluo-8 calcium fluorescence; 100% = the carbachol control signal; activation, % at 3 µM; 220,000 compounds, 0.29% hits;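 active = activation above its plate's cutoff, the mean activation of the plate's test wells plus 3 SD, cut at about 12% in these data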;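 note: 0% = DMSO only wells and 100% = carbachol wells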
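Test system – HEK293 line with stable expression of human TRPML3-YFP channel · Control set – carbachol 87 µM final as high control (100%), DMSO as low control (0%) · Signal – Fluo-8 calcium dye fluorescence, ex 470-495, em 515-575 nm · Incubation – 1-h 37 °C dye load, 5-s basal, 120-s post-compound reads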
OXTR agonist: activates the human oxytocin receptor; CHO-OTR cells, Fluo-8 calcium fluorescence; normalized: DMSO 0%, oxytocin 100%; activation, % at 3 µM; 320,000 compounds, 0.32% hits; AID 2435;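 active = activation above the mean of all tested compounds plus 3 SD, cutoff set per screening run, cut at about 20% in these data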;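 note: peak over basal fluorescence ratio from a 100 s FLIPR kinetic read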
OXTR potentiate: human OXTR potentiation; activation, % at 3 µM; P30559; 320,000 compounds, 0.061% hits; CHO-OTR cells, Fluo-8 calcium fluorescence, potentiator mode; 0% = oxytocin EC15, 100% = EC100;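 active = activation above that plate's cutoff, the mean activation of tested compounds plus 3 SD, cut at about 6.6% in these data, passing the limit was not always enough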;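 note: 100% uses oxytocin at 75 nM as the full agonist control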
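Dosing: Single dose, 3.0 µM nominal final compound concentration | Material: Human OTR in CHO cells | Technique: Kinetic Fluo-8 calcium fluorescence | Benchmarks: EC15 oxytocin alone as 0%, 75 nM oxytocin as 100% | Probe or stimulus: Oxytocin at about EC15, sub-maximal agonist stimulus | Incubation: Compound 6 min at room temperature before oxytocin, 100 s read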
OXTR ag confirm: human OXTR agonism, confirmation | CHO-OTR cells, Fluo-8 calcium fluorescence, agonist | activation, % at 3 µM | shares compounds with OXTR agonist | 390 compounds, 20% hits;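 active = mean activation above about 20% derived from the earlier single-dose screen, limit read from the data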;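 note: peak over minimum fluorescence ratio per well during a 100 second FLIPR read; 0% = DMSO alone and 100% = oxytocin high control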
V1R ag counter 3x: V1R agonism in triplicate, counter-screen for OXTR agonists. 390 compounds, 10% hits. shares compounds with OXTR agonist. CHO-V1R cells, Fluo-8 calcium fluorescence, agonist. AID 434991. activation, % at 3 µM;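 active = mean activation over triplicate exceeds the hit threshold set in the earlier primary screen, cut at about 20% in these data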;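 note: peak over basal fluorescence ratio within a 100 second read; 0% = DMSO alone and 100% = 3 nM vasopressin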
* hit, by the source's call; . = no result shown. Only some compounds are listed: those with a hit (about 0.55% of all), similar ones and a draw of the others.

SMILES	V1R ag counter	TRPN1 ag	TRPML3 agonist	OXTR agonist	OXTR potentiate	OXTR ag confirm	V1R ag counter 3x
CCCCCCCCNC(C)C(O)c1ccc(SC(C)C)cc1 (configuration not stated)	4	-3	0	23*	-8	2	6
Cc1cc(C(C)(C)C)oc1C(=O)N(CC(=O)NC1CCCC1)c1ccc(F)cc1	4	5	4	0	-8	.	.
CC(=O)c1sc2nc(-c3cccs3)cc(C(F)(F)F)c2c1N	14	12	5	27*	-18	40*	52*
Cc1ccc([N+](=O)[O-])cc1N	0	0	0	0	-2	.	.
CCOC(=O)C1C(=O)C=C(c2ccc(C)cc2)CC1c1ccccc1 (configuration not stated)	0	-2	1	-3	-29	.	.
CCOC(=O)CNC(=O)CSc1nnc(CCc2nc3ccccc3[nH]2)n1C	1	.	.	-1	-12	.	.
COc1ccc(-c2csc(N(CCCN(C)C)C(=O)c3ccccc3Cl)n2)cc1	15	.	.	23*	-7	6	3
Cc1ccc(C)c(N2CCN(C(=O)c3cccn4c(=O)c5sccc5nc34)CC2)c1	9	0	1	31*	-13	10	5
O=C(NCCCl)c1ccc(OCc2ccccc2)cc1Cl	10	-2	1	22*	-10	0	0
Cc1cc(-c2nnc(SCC(=O)Nc3ccccc3C(F)(F)F)o2)c(C)n1-c1ccccc1	16	5	3	21*	-24	24*	11
CCOC(=O)C(C)(C)N(Cc1cccc(C)c1)S(=O)(=O)c1ccc(Cl)c([N+](=O)[O-])c1	0	0	0	-1	-13	.	.
Cc1cc(C)c(NC(=O)CCCn2c(=O)oc3ccccc32)c(C)c1	0	.	.	0	-3	.	.
CCN(CC)S(=O)(=O)c1ccc(OC(C)C)c(NC(=O)C2=COCCO2)c1	-1	.	.	-2	-8	.	.
COc1ccc(C(=O)Nc2ccc(N3CCN(C(C)=O)CC3)cc2)cc1[N+](=O)[O-]	-1	1	1	25*	-12	1	0
Cc1cccc(C(=O)NNC(=O)c2ccc(-c3ccccc3)cc2)c1	1	0	1	0	-3	.	.
Cc1ccc(-c2nn(-c3ccccc3)cc2C2CC(c3cccs3)=NN2C(=O)CCCC(=O)O)cc1 (configuration not stated)	19	3	1	23*	-12	7	2
COC(=O)C1=C(C)N(Cc2ccccc2)C(=NCc2ccccc2)N[C@H]1c1cccc(F)c1	9	.	.	20*	-10	9	5
CN(CC(=O)O/N=C(\N)c1ccc([N+](=O)[O-])cc1)S(=O)(=O)c1ccccc1	6	1	8	5	-8	.	.
C=CCN1C(=O)C(Cc2ccccc2Cl)SC1=Nc1ccc(C(=O)O)cc1 (configuration not stated)	10	2	0	21*	-12	8	8
Cc1nc(SCC(=O)Nc2c(C)nn(C)c2C)c2cnn(-c3ccccc3)c2n1	6	1	0	23*	-17	7	8
CC(=O)N1c2ccc(S(=O)(=O)NCCC(=O)Nc3ccc(F)cc3)cc2CC1C (configuration not stated)	1	.	.	1	-6	.	.
CCN(CC)S(=O)(=O)c1ccc(C(=O)Nc2nnc(-c3ccco3)o2)cc1	-1	-1	-1	-1	-1	.	.
CCCCCCCCCCOC(=O)Cn1c(COc2cccc(C)c2)[n+](C)c2ccccc21	13	.	.	45*	-18	34*	23*
Cc1ccc2nc(SCC(=O)NCCCN3CCCC3=O)[nH]c2c1	0	.	.	-1	-1	.	.
CN(C)CCCOc1ccc(C(C)(C)c2ccccc2)cc1	10	0	1	20*	-13	7	1
SMILES	V1R ag counter	TRPN1 ag	TRPML3 agonist	OXTR agonist	OXTR potentiate	OXTR ag confirm	V1R ag counter 3x
Cc1[nH]n(-c2ccccc2)c(=O)c1C(c1cccc([N+](=O)[O-])c1)c1c(C)[nH]n(-c2ccccc2)c1=O	10	2	1	24*	-12	8	8
C[C@H](CO)N1C[C@H](C)[C@@H](CN(C)C(=O)Nc2ccc(F)cc2)Oc2ccc(NS(C)(=O)=O)cc2C1=O	0	.	.	0	-4	.	.
CC(C)NCC(O)Cn1c2c(c3ccccc31)CCc1c-2cnn1-c1ccccc1 (configuration not stated)	19	1	2	22*	-23	12	6
COc1ccc(C)cc1N/C(N)=N/c1nc(C)cc(C)n1	2	1	0	2	0	.	.
COc1ccc(C2SCCN2C(=S)Nc2cccc(Cl)c2)cc1 (configuration not stated)	14	2	1	23*	-21	30*	18
NC(=O)c1cc(S(=O)(=O)NCc2ccc(F)cc2)cs1	1	.	.	20*	-6	0	0
Cc1c(C(=O)N(C)Cc2cccc(F)c2)oc2c(Cl)cccc12	1	.	.	0	2	.	.
Cc1ccc(OCC(=O)N(C)CC(=O)Nc2ccccc2Cl)c([N+](=O)[O-])n1	1	.	.	0	1	.	.
Cc1ccc(C(=O)OCC(=O)NCc2ccc(F)cc2)o1	0	.	.	0	2	.	.
COc1ccccc1CNCC(O)Cn1c2ccccc2c2ccccc21 (configuration not stated)	9	1	1	22*	-14	11	7
COc1ccc(C(=O)CSc2nnc(CNc3ccc(C)cc3C)o2)cc1	11	-1	1	25*	-22	2	3
CCOc1ccccc1/C=C\c1nc(O)c([N+](=O)[O-])c(=O)[nH]1	0	.	.	-1	-5	.	.
Cc1nc2ccccc2c(=O)n1NC(=O)C1CCCCC1	0	0	0	-1	-4	.	.
CCCNC(=O)C1CN(C(=O)c2nn(Cc3ccccc3)c(=O)c3ccccc23)c2ccccc2O1 (configuration not stated)	0	.	.	-2	-2	.	.
